Calls of active or inactive are those of the source. The rule behind the calls is not given here.

Consider one compound from ChEMBL document CHEMBL5674890, “Selective inhibition of CBP/p300 HAT by A-485 results in suppression of lipogenesis and hepatic gluconeogenesis” (Cell Death Dis, 2020).

The test system of assay [1] is Mus musculus. Put plainly: Anti-obesity activity in C57BL/6 mouse supplemented with high fat diet assessed as effect on total lean mass at 20 mg/kg/day, ip administered for 1 week. The assay is classed as functional, organism-based. The note with it: time 1.0 weeks. The essentials:
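Male C57BL/6 mice fed high-fat diet for 14 weeks from 5 weeks of age, then ip 20 mg·kg−1·day−1 for 7 days. Body weight, EchoMRI lean/fat mass, and random or 16 h-fasted blood glucose recorded, as the line states.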

In assay [2] the test system is Mus musculus. Description: Anti-obesity activity in C57BL/6 mouse supplemented with high fat diet assessed as decrease in blood glucose level at 20 mg/kg/day, ip administered for 1 week measured by pyruvate tolerance test. The assay is classed as functional, organism-based. The note with it: time 1.0 weeks. A digest of the protocol:
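High-fat diet male C57BL/6 mice (14 weeks on HFD from 5 weeks of age) dosed ip at 20 mg·kg−1·day−1 for 7 days. 16 h fast, then pyruvate 2 g/kg body weight ip; blood glucose tracked.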

In assay [3] the test system is Mus musculus. Put plainly: Inhibition of lipogenesis in C57BL/6 mouse supplemented with high-fat diet assessed as decrease in weight of epididymal white adipose tissue (eWAT) at 20 mg/kg/day, ip administered for 1 week. The assay is classed as functional, organism-based. The note with it: time 1.0 weeks. The essentials:
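Male C57BL/6 mice were fed high-fat diet for 14 weeks from 5 weeks of age, then injected ip with 20 mg·kg−1·day−1 for 7 days or given vehicle. Epididymal and inguinal WAT were weighed, examined by H&E, and analysed. Transcripts were measured by Trizol/SYBR Green RT-qPCR; proteins by western blot. n = 5–9; mean ± SEM.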

The subject of another assay is Adipocyte. Put plainly: Inhibition of lipogenesis in mouse adipocytes isolated stromal vascular cells assessed as decrease in ACC mRNA expression measured after 24 hrs by RT-qPCR assay. The assay is classed as functional, cell-based. The essentials: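 Stromal vascular cells came from collagenase-digested inguinal WAT of C57BL/6 mice and were grown in DMEM/F12 with 10% FBS. At confluence, differentiation used insulin 5 μg/ml, dexamethasone 1 μM and IBMX 0.5 mM for 48 h, then insulin alone for 6 days. Fully differentiated day-8 adipocytes were exposed to A-485 for 24 h. Transcripts were quantified by RT-qPCR.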
(Real-time PCR tracks product formation cycle by cycle.)

The test system of assay [4] is Mus musculus. Put plainly: Inhibition of hepatic lipogenesis in C57BL/6 mouse supplemented with normal chow diet assessed as decrease in lipid droplet at 20 mg/kg/day, ip administered for 1 week measured by Oil red O staining method. The assay is classed as functional, organism-based. The note with it: time 1.0 weeks. The essentials:
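Eight-week-old male C57BL/6 mice on normal chow were dosed daily by ip injection at 20 mg·kg−1·day−1 for 7 days, with a vehicle group. Liver sections were stained with Oil red O to view lipid droplets.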

Assay [5] concerns Mus musculus. Description: Inhibition of hepatic lipogenesis in C57BL/6 mouse supplemented with high fat diet assessed as decrease in total cholesterol level at 20 mg/kg/day, ip administered for 1 week. The assay is classed as functional, organism-based. The note with it: time 1.0 weeks. A digest of the protocol: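 Male C57BL/6 mice received ip A-485 at 20 mg·kg−1·day−1 for 7 days, versus vehicle. NCD mice were 8 weeks old. HFD mice had been on high-fat diet for 14 weeks from 5 weeks of age. Liver triglyceride and total cholesterol content was determined. n = 5–9; mean ± SEM.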

Assay [6] deals with Hepatocyte. Put plainly: Inhibition of lipogenesis in mouse primary hepatocytes assessed as decrease in ACC protein expression at 3 uM in presence of 100 nM insulin and 5 to 25 mM glucose measured after 18 hrs by western blot analysis. The assay is classed as functional, cell-based. In general terms: Immunoblotting shows a protein as a band on a membrane.
Assay [7] relates to Hepatocyte. Description: Inhibition of glucogenesis in mouse primary hepatocytes stimulated with 100 uM 8-Br-cAMP assessed as decrease in PEPCK mRNA expression at 3 uM in presence of cAMP measured after 8 hrs by RT-qPCR assay. The assay is classed as functional, cell-based. The essentials: (§1)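 Primary mouse hepatocytes treated with 3 μM compound and 100 μM 8-Br-cAMP for 8 h. Trizol RNA, SYBR Green RT-qPCR of the named transcript. Mean ± SEM, three independent experiments.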

The subject of assay [8] is Hepatocyte. Put plainly: Inhibition of glucogenesis in mouse primary hepatocytes stimulated with 100 uM 8-Br-cAMP assessed as decrease in glucose production at 3 uM in combination with 2 mM metformin. The assay is classed as functional, cell-based. The essentials: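 Primary mouse hepatocytes pretreated with 100 nM dexamethasone for 16 h. Glucose production then measured in glucose-free DMEM with 1 mM pyruvate, 10 mM lactate and 0.25% BSA, in the presence of 100 μM 8-Br-cAMP, with 3 μM compound plus 2 mM metformin. Medium glucose assayed colorimetrically. Three independent experiments.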

For another assay, the system named is HepG2. Put plainly: Inhibition of glucogenesis in human HepG2 cells stimulated with 8-Br-cAMP at 3 uM assessed as effect on change in CBP/CREB interaction measured by coimmunoprecipitation analysis. The assay is classed as functional, cell-based. The essentials:
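HepG2 cells treated with 3 μM compound. CREB association with CBP and TORC2 assessed by coimmunoprecipitation (antibody 2 h, protein A/G beads overnight at 4 °C) and western blot.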

The subject of assay [9] is Hepatocyte. Put plainly: Inhibition of glucogenesis in mouse primary hepatocytes stimulated with 100 uM 8-Br-cAMP assessed as effect on PGC1alpha mRNA expression at 3 uM measured after 8 hrs by RT-qPCR assay. The assay is classed as functional, cell-based. The essentials: as §1

On to `CNC(=O)Nc1ccc2c(c1)CCS21OC(=O)N(CC(=O)N(Cc2ccc(F)cc2)[C@@H](C)C(F)(F)F)C1=O` (stereo partly specified), for which the result in the assay on Mus musculus [1] was inactive. Further, in the assay on Mus musculus [2], the outcome was Active. Besides, the inhibition result in the assay on Mus musculus [3], with Adipocyte, in the assay on Mus musculus [4], with Mus musculus [5], in the assay with Hepatocyte [6] and with Hepatocyte [7] was “Active” throughout. The inhibition result in the assay on Hepatocyte [8] is “Active”. Besides, the inhibition entry in the assay with HepG2 and with Hepatocyte [9] was “inactive” throughout.
